# Measured values from different studies.
# Each line is one published result; the experiments were not run side by side.
# Target: Serine/threonine-protein kinase MRCK beta (CDC42BPB, Homo sapiens, UniProt Q9Y5S2)
Structure (SMILES),effect on,technique,concentration,remaining binding
CN(C)c1ncc(F)c(-c2cnn3ncccc23)n1,binding,,1 µM,100%
Cc1nc(C2CCN(C(=O)c3ccc(OC(F)(F)F)cc3N)CC2)c2ncc(N3CCN(C)CC3)cc2n1,cell-free assay,competition with immobilised ligand,1 µM,100%
c1cncc(-c2cccc(Nc3nccc(NC4CCCCC4)n3)c2)c1,binding,competition with immobilised ligand,10 µM,99%
O=C(Nc1cccnn1)N1CC(C/C=C/c2cncc(Oc3ccc(C(F)(F)F)cn3)n2)C1,cell-free assay,competition with immobilised ligand,1 µM,100%
N[C@@H]1CCN(c2nccc(-c3cnn4ncccc34)n2)C1,binding,,1 µM,100%
O=C(NCC1CCOCC1)c1n[nH]cc1NC(=O)c1c(F)cccc1F,binding,competition with immobilised ligand,1 µM,95%
Cc1cc(-n2nc(Cc3cc(F)cc(C(F)(F)F)c3)nc2C)ccc1C(N)=O,cell-free assay,competition with immobilised ligand,1 µM,100%
C[C@H]1CCN(c2nccc(-c3cnn4ncccc34)n2)C1,binding,,1 µM,100%
Nc1c(C(=O)NCc2ccc(C(=O)NCCCC3CCCCC3)cc2)cnn1-c1ccccc1,cell-free assay,competition with immobilised ligand,0.1 µM,100%
Cc1cnc(Nc2ccc(C(=O)N3CCC(N4CCCC4)CC3)cc2)nc1-c1cc2ccccc2s1,binding,competition with immobilised ligand,1 µM,59%
COc1ccc2cc(OCC3(C(=O)O)CN(C(=O)c4ccc(F)cc4)C3)ccc2c1,cell-free assay,competition with immobilised ligand,1 µM,100%
O=C(NCCCN1CCOCC1)c1ccc(Nc2ncc(Cl)c(-c3ccc(Cl)s3)n2)cc1,binding,competition with immobilised ligand,1 µM,100%
CNC(=O)[C@@H]1CC[C@@H](n2c(-c3ccc4cnccc4c3)nc3ccc(C(=O)NCc4cccc(C(N)=O)c4)cc32)C1,binding,competition with immobilised ligand,1 µM,100%
COc1ncc2cc3ccccc3nc2c1C#N,cell-free assay,competition with immobilised ligand,5 µM,100%
Nc1ncc2c(n1)-c1c([nH]c3ccc(C#CC4CC4)cc13)CCCC2,binding,competition with immobilised ligand,1 µM,93%
C[C@@H](c1ccc(-n2cnc3c(N)ncnc32)cc1)N1CCc2nn(C)c(Cc3ccccc3)c2C1=O,binding,competition with immobilised ligand,0.1 µM,89%
Cc1cnn2ncc(-c3ccnc(N(C)C)n3)c2c1,binding,,1 µM,100%
O=C(NCCCN1CCOCC1)c1ccc(Nc2nccc(-c3cc4ccccc4s3)n2)cc1,binding,competition with immobilised ligand,1 µM,100%
c1cnn2ncc(-c3ccnc(N4CCC45COC5)n3)c2c1,binding,,1 µM,94%
COCCOc1nc(-c2ccc(Cl)nc2)nc2c1CN(C(=O)c1ncn3ccccc13)CC2,cell-free assay,competition with immobilised ligand,0.1 µM,100%
CCN1CCN(Cc2ccc(C(=O)Nc3ccc(C)c(Oc4ccc5c(c4)CC(=O)N5)c3)cc2C(F)(F)F)CC1,binding,competition with immobilised ligand,1 µM,77%
